Test results from ChEMBL document CHEMBL1141019, “New cyclic tetrapeptides from Nonomuraea sp. TA-0426 that inhibit glycine transporter type 1 (GlyT1)” (Bioorg Med Chem Lett, 2008).
Residues, ends and D or L forms follow the SMILES beside them.

Test system: T98G
Experiment: Inhibition of [3H]glycine uptake in human T98G cells
Type: functional, cell-based
In short: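 T98G cells (2 × 10⁴ cells/well) plated, held 24 h at 37 °C in humidified incubator; washed, then exposed at room temperature to 250 nM [³H]-glycine plus test sample for 15 min. Cells washed, lysed in 0.5 M NaOH, radioactivity read by scintillation counting. IC50 from nonlinear regression curve fit; means of two experiments.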

SMILES | IC50
CC[C@H](C)[C@@H]1NC(=O)[C@H](Cc2ccccc2)NC(=O)[C@H]([C@@H](C)CC)NC(=O)[C@H]([C@@H](C)CC)NC(=O)[C@H]([C@@H](C)CC)NC1=O (cyclo(FIIII)) | 655 nM
CC[C@H](C)[C@@H]1NC(=O)[C@H](C(C)C)NC(=O)[C@H](Cc2ccccc2)NC(=O)[C@H]([C@H](C)[C@@H](C)O)NC1=O | 5 nM
CN(CC[C@@H](Oc1ccc(-c2ccccc2)cc1)c1ccc(F)cc1)CC(=O)O | 4.8 nM
CC[C@H](C)[C@@H]1NC(=O)[C@H](Cc2ccccc2)NC(=O)[C@H]([C@H](C)[C@@H](C)O)NC(=O)[C@H]([C@@H](C)CC)NC1=O | 3.5 nM
CC[C@H](C)[C@@H]1NC(=O)[C@H](Cc2ccccc2)NC(=O)[C@H]([C@@H](C)CC)NC(=O)[C@H]([C@@H](C)CC)NC1=O (cyclo(FIII)) | 21.2 nM

The remaining molecules from weak to strong by IC50, led by results:

IC50 | SMILES
16400 nM | CC[C@H](C)[C@H](N)C(=O)N[C@H](C(=O)N[C@H](C(=O)N[C@@H](Cc1ccccc1)C(=O)O)[C@@H](C)CC)[C@@H](C)CC (H-IIIF-OH)
1680 nM | CC[C@H](C)[C@@H]1NC(=O)[C@H](Cc2ccccc2)NC(=O)[C@H]([C@@H](C)CC)NC(=O)[C@H]([C@@H](C)CC)NC(=O)[C@H]([C@@H](C)CC)NC(=O)[C@H]([C@@H](C)CC)NC1=O (cyclo(FIIIII))
71.8 nM | CC[C@H](C)[C@@H]1NC(=O)[C@H](Cc2cn(OC)c3ccccc23)NC(=O)[C@H](CCCCC(C)=O)NC(=O)[C@H]2CCCCN2C1=O
12.5 nM | CC[C@H](C)[C@@H]1NC(=O)[C@H](Cc2ccccc2)NC(=O)[C@H]([C@H](CS(=O)(=O)O)C(C)=O)NC(=O)[C@H]([C@@H](C)CC)NC1=O
5.5 nM | CC[C@H](C)[C@@H]1NC(=O)[C@H](Cc2ccccc2)NC(=O)[C@H]([C@H](C)[C@@H](C)O)NC(=O)[C@H](C(C)C)NC1=O
4 nM | CC(C)[C@@H]1NC(=O)[C@H](Cc2ccccc2)NC(=O)[C@H]([C@H](C)[C@@H](C)O)NC(=O)[C@H](C(C)C)NC1=O
